Compound activity (PubChem BioAssay)
GRIN3A LBD mod: modulators (binders) of human NR3A ligand-binding domain; NR3A LBD differential scanning fluorimetry, Tm shift; 0% = protein alone, 100% = glycine-bound protein; Tm shift relative to glycine control, % at 25 µM; 340,000 compounds, 2.5% hits;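 active = melting temperature shift of at least 10% of the positive control shift, at one fixed dose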
MPTP block: inhibitors of mitochondrial permeability transition pore | isolated mouse mitochondria, Ca2+ swelling absorbance, 30 min | inhibition, % at 10 µM | 360,000 compounds, 1.4% hits | AID 602449;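 active = inhibition of 50% or more, scaled per plate between neutral and stimulator controls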
EBI2 antag: antagonists of human EBI2 receptor; P32249; EBI2 beta-arrestin recruitment, luminescence, 7a,25-OHC stimulated; AID 651636; 360,000 compounds, 0.81% hits; inhibition, % at 5 µM; in the data active = inhibition above about 38%;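 note: enzyme fragment complementation signal reports receptor beta-arrestin coupling in cells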
Target sequence (P32249 whole entry, looked up, the tested form may be a part): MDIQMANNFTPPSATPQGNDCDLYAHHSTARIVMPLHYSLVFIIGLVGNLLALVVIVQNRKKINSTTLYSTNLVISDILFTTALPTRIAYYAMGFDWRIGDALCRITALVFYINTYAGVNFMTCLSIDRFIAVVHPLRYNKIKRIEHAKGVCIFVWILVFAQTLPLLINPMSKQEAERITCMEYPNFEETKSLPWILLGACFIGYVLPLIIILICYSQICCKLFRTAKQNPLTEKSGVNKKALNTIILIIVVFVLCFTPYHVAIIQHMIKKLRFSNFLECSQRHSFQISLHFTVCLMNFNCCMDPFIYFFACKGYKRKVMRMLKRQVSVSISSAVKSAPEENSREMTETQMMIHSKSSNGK
SENP1 FRET inh: inhibitors of human SENP1 SUMO protease catalytic domain. recombinant SENP1 catalytic domain, CyPet-SUMO1-YPet FRET cleavage. 360,000 compounds, 0.21% hits. inhibition, % at 10 µM. Q9P0U3;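 active = inhibition at least 30% at 10 µM, raw YFP signal under a set limit, fluorescence ratio 0.5 to 1.5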
Target sequence (Q9P0U3 419-644 limits assumed): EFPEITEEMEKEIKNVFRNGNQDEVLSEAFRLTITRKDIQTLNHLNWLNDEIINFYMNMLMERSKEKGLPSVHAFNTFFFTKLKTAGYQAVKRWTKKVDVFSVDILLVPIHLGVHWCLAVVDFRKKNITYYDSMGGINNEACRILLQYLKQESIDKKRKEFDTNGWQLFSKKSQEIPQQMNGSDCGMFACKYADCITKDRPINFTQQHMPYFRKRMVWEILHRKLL
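System: Recombinant human SENP1 catalytic domain, His6-tagged | Incubation: Enzyme reaction for 50 min at room temperature, dark | Medium: Tris pH 8 with BME, BSA, NP40 and catalase | Also added: 25 nM SUMO1 FRET substrate | Compound: 10 µM single point, 0.5% DMSO | Measured by: FRET fluorescence in CFP and YFP emission channels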
EBI2 conf: confirmation of human EBI2 receptor antagonists; shares compounds with EBI2 antag; EBI2 beta-arrestin luminescence, 7a,25-OHC antagonism; inhibition, % at 5 µM; 2,400 compounds, 29% hits; AID 651997;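 active = inhibition of at least 50%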
EBI2 ag: activates EBI2, counter-screen for EBI2 antagonists; shares compounds with EBI2 antag; EBI2-expressing cells, agonist mode, luminescence, 60 min; 0% vehicle, 100% 7α,25-dihydroxycholesterol control; activation, % at 5 µM; 2,400 tested, under 10 active; AID 652000;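 active = activation of at least 50%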
bGal counter: counter-screen for EBI2 antagonists: E. coli beta-galactosidase inhibition; shares compounds with EBI2 antag; purified beta-galactosidase, luminescent Galacton Star, 15 min; inhibition, % at 5 µM; 2,400 compounds, 1% hits; AID 652176;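 active = replicate-average signal at least 3 plate SD below neutral wells, shown as high inhibition, flagging enzyme-inhibiting false positives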;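 note: higher means stronger loss of beta-gal luminescence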
Numbers stand for hits. A selection: hits, their analogues and other compounds. The true share with any hit is near 4.4%.

`O=C(/C=C/c1ccc(Cl)cc1Cl)N1CCN(c2ccccc2[N+](=O)[O-])CC1` gave GRIN3A LBD mod inactive, MPTP block inactive, EBI2 antag 82, SENP1 FRET inh inactive, EBI2 conf 62, EBI2 ag inactive and bGal counter inactive.
COc1ccc(OCC(=O)N2CCN(S(=O)(=O)c3ccc(Cl)cc3)CC2)cc1 was read as GRIN3A LBD mod inactive, MPTP block inactive, EBI2 antag 71.3, SENP1 FRET inh inactive, EBI2 conf 58.5, EBI2 ag inactive and bGal counter inactive.
Screening O=C(CN1CCN(C(=O)C2CCN(C(=O)/C=C/c3ccccc3)CC2)CC1)Nc1ccc(F)cc1 returned GRIN3A LBD mod inactive, MPTP block inactive, EBI2 antag 62, SENP1 FRET inh inactive, EBI2 conf inactive, EBI2 ag inactive and bGal counter inactive.
For O=C(/C=C/c1ccc(Cl)cc1Cl)N1CCN(c2ccc([N+](=O)[O-])c(N3CCOCC3)c2)CC1 the results were GRIN3A LBD mod inactive, MPTP block inactive, EBI2 antag 61, SENP1 FRET inh inactive, EBI2 conf inactive, EBI2 ag inactive and bGal counter inactive.
CC(C)(C)c1cc(Cl)ccc1OCCOCCN1CCCC1 was read as GRIN3A LBD mod inactive, MPTP block inactive, EBI2 antag inactive and SENP1 FRET inh inactive.
O=[N+]([O-])c1ccc(Cl)cc1CNc1ccc(F)c(F)c1 was read as GRIN3A LBD mod inactive, MPTP block inactive, EBI2 antag inactive and SENP1 FRET inh inactive.
For CCOC(=O)Nc1ccc2c(CN3CCN(S(=O)(=O)c4ccc(C(C)C)cc4)CC3)cc(=O)oc2c1 the results were GRIN3A LBD mod inactive, MPTP block inactive, EBI2 antag 55, SENP1 FRET inh inactive, EBI2 conf inactive, EBI2 ag inactive and bGal counter inactive.
`O=S(=O)(CC(O)COc1ccc(Br)cc1)c1ccccc1` (centres undefined) gave GRIN3A LBD mod inactive, MPTP block inactive, EBI2 antag 45, SENP1 FRET inh inactive, EBI2 conf inactive, EBI2 ag inactive and bGal counter inactive.
Screening FC(F)(F)c1cnc(N2CCC(=NOCc3ccc(Cl)cc3)CC2)c(Cl)c1 returned GRIN3A LBD mod inactive, MPTP block inactive, EBI2 antag 54, SENP1 FRET inh inactive, EBI2 conf inactive, EBI2 ag inactive and bGal counter inactive.
`Cc1c(N)cc(C(=O)N2CCOCC2)cc1[N+](=O)[O-]` gave GRIN3A LBD mod inactive, MPTP block inactive, EBI2 antag inactive and SENP1 FRET inh inactive.
COc1ccc(NC(=O)CN2CCN(C3c4ccccc4-c4ccccc43)CC2)cc1 was read as GRIN3A LBD mod inactive, MPTP block inactive, EBI2 antag 47, SENP1 FRET inh inactive, EBI2 conf inactive, EBI2 ag inactive and bGal counter inactive.
CC(=O)NN1C(=O)/C(=C\c2ccccc2)SC1=S was read as GRIN3A LBD mod inactive, MPTP block inactive, EBI2 antag inactive and SENP1 FRET inh inactive.
For CC1(C(=O)NC2CCCCCCC2)CC1(Cl)Cl (centres undefined) the results were GRIN3A LBD mod inactive, MPTP block inactive, EBI2 antag inactive and SENP1 FRET inh inactive.
Screening CN(C)c1ccc(Nc2ncnc3ccc(Br)cc23)cc1 returned GRIN3A LBD mod inactive, MPTP block inactive, EBI2 antag inactive and SENP1 FRET inh inactive.
For Cc1cc(OCC(=O)N(C)C2CCCCC2)ccc1Cl the results were GRIN3A LBD mod inactive, MPTP block inactive, EBI2 antag 74, SENP1 FRET inh inactive, EBI2 conf inactive, EBI2 ag inactive and bGal counter inactive.
`C/C(=N\Nc1ncnc2sc(C)c(C)c12)c1ccccn1` gave GRIN3A LBD mod inactive, MPTP block inactive, EBI2 antag 55, SENP1 FRET inh inactive, EBI2 conf 53, EBI2 ag inactive and bGal counter inactive.
Brc1ccccc1OCCOc1cccc2cccnc12 was read as GRIN3A LBD mod inactive, MPTP block inactive, EBI2 antag inactive and SENP1 FRET inh inactive.
For CC(=O)NC(c1cccc(F)c1)c1nc(-c2ccc3ccccc3c2)cs1 (centres undefined) the results were MPTP block inactive, EBI2 antag inactive and SENP1 FRET inh inactive.
Cc1cc2c(NC(=O)Nc3ccccc3)cccc2nn1 was read as GRIN3A LBD mod inactive, MPTP block inactive, EBI2 antag inactive and SENP1 FRET inh inactive.
For CCN(CC(=O)Nc1c(F)cccc1F)C(=O)C1CC(=O)N(c2ccccc2OC)C1 (centres undefined) the results were GRIN3A LBD mod inactive, MPTP block inactive, EBI2 antag inactive and SENP1 FRET inh inactive.
Screening O=C(c1ccc(-c2ccccc2)cc1)N1CCN(C(=O)c2ccco2)CC1 returned GRIN3A LBD mod inactive, MPTP block inactive, EBI2 antag 72, SENP1 FRET inh inactive, EBI2 conf inactive, EBI2 ag inactive and bGal counter inactive.
Cc1oc(-c2ccc(Cl)cc2)nc1CS(=O)CC(=O)NCCCN1CCCC(C)C1 (centres undefined) was read as GRIN3A LBD mod inactive, MPTP block inactive, EBI2 antag inactive and SENP1 FRET inh inactive.
`Cc1nc2ccccc2c2c1C(=O)N(C1CCCCCCC1)C2=O` gave GRIN3A LBD mod inactive, MPTP block inactive, EBI2 antag inactive and SENP1 FRET inh inactive.
For O=C(c1cc(-c2cccc(O)c2)on1)N1CCN(C(c2ccccc2)c2ccccc2)CC1 the results were GRIN3A LBD mod inactive, MPTP block inactive, EBI2 antag 90.3, SENP1 FRET inh inactive, EBI2 conf 73.1, EBI2 ag inactive and bGal counter inactive.
Screening COCC(C)n1c(SCC(=O)Nc2cccnc2Cl)nc2ccccc2c1=O (centres undefined) returned MPTP block inactive, EBI2 antag inactive and SENP1 FRET inh inactive.
Screening Cc1ccc(/C=N/NC(=O)CNC(=O)c2ccc(S(=O)(=O)N(C)C)cc2)cc1 returned GRIN3A LBD mod inactive, MPTP block inactive, EBI2 antag 45.5, SENP1 FRET inh inactive, EBI2 conf inactive, EBI2 ag inactive and bGal counter inactive.
Cc1cccc(OCC(=O)Nc2ccccc2N2CCCCC2)c1 was read as GRIN3A LBD mod inactive, MPTP block inactive, EBI2 antag 53, SENP1 FRET inh inactive, EBI2 conf inactive, EBI2 ag inactive and bGal counter inactive.
`COc1cc(/C=C(\C(=O)O)c2ccc(S(=O)(=O)N3CCCC3)s2)cc(OC)c1` gave GRIN3A LBD mod inactive, MPTP block inactive, EBI2 antag inactive and SENP1 FRET inh inactive.
`O=C(CSc1nc(Nc2ccccc2)nc(N2CCOCC2)n1)Nc1ccc(Br)cc1F` gave GRIN3A LBD mod inactive, MPTP block inactive, EBI2 antag 46.1, SENP1 FRET inh inactive, EBI2 conf inactive, EBI2 ag inactive and bGal counter inactive.
